KDM4C inh: inhibitors of GASC-1 (KDM4C) histone demethylase, primary screen, biochemical, single concentration HTS | Lysine-specific demethylase 4C (Homo sapiens), Q9H3R0 | GST-KDM4C 2-372, H3K9me3 peptide, LANCE TR-FRET | inhibition, % at 12.5 µM | 96,000 compounds, 0.15% hits;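 active = mean replicate inhibition above about 25%, with at least 55% of replicates also reaching it, limit read from the data, passing the limit was not always enough; inconclusive = only one of those two conditions met; inactive = neither condition met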
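Test system: N-terminal GST-fused human GASC-1 (KDM4C) fragment, residues 2-372; quantity: GASC-1 enzyme at 10 nM final in reaction; dosing: single dose; schedule: 30 min demethylation and 1 h detection at room temperature; signal: LANCE TR-FRET, excitation 340 nm, emissions 618 and 671 nm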
IDH1 R132H inh: inhibitors of IDH1 R132H reductase, primary screen, biochemical, plate reader, single point | Isocitrate dehydrogenase [NADP] cytoplasmic (Homo sapiens), O75874 | 70,000 compounds, 0.18% hits | diaphorase/resazurin fluorescence, 60 min | inhibition, % at 10 µM | AID 624101, 2012; in the data active = inhibition above about 34%; inconclusive = no clear call, values can overlap the other calls; inactive = below about 11%;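 also: 0% = DMSO and 100% = no enzyme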
Target sequence (O75874 whole entry R132H): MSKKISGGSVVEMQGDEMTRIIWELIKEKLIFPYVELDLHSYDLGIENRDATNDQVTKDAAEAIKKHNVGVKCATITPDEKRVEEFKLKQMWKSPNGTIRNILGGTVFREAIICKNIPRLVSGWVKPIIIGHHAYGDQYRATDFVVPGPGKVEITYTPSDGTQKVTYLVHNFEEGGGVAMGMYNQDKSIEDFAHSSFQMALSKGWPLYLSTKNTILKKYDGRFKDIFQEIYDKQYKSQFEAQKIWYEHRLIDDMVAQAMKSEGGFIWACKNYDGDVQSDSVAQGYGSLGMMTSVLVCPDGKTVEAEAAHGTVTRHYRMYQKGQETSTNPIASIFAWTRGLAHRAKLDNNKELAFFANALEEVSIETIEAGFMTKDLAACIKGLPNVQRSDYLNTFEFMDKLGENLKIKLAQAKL
T cruzi growth-1: T. cruzi intracellular proliferation inhibitors, primary screen, cell-based, beta-gal Tulahuen parasites, NIH3T3 host, luminescence. T. cruzi beta-gal in NIH3T3, GalScreen luminescence, 90 h. inhibition, % at 8.34 µM. 77,000 compounds, 5.9% hits. AID 624255, 2012;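 active = mean inhibition above about 93%, with at least 55% of replicates each passing it, limit read from the data, passing the limit was not always enough; inconclusive = only one of those two conditions holds; inactive = neither condition holds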
Pf Dd2 growth: P. falciparum Dd2 growth inhibitors, primary screen, SYBR Green fluorescence, single dose replicates; 72 h; stronger effect = lower value; activity change, % at 10 µM; 94,000 compounds, 2.3% hits; in the data active = activity change below about -80%; inconclusive = no clear call, values can overlap the other calls
T cruzi growth-2: T. cruzi intracellular proliferation inhibitors, confirmation, cell-based, NIH3T3 host, beta-gal parasite, luminescence, cherry-pick | 5,600 compounds, 72% hits | T. cruzi beta-gal in NIH3T3, GalScreen luminescence, 90 h | inhibition, % at 8.35 µM | shares compounds with T cruzi growth-1;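 active = mean replicate inhibition above about 95% and at least 55% of replicates individually reaching it, limit read from the data; inconclusive = only one of the two criteria is met; inactive = neither criterion is met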
T cruzi growth-3: inhibitors of intracellular T. cruzi replication, confirmation, NIH3T3 host cells, beta-gal parasites, cherry-pick, set 2 | shares compounds with T cruzi growth-1 | T. cruzi beta-gal in NIH3T3, GalScreen luminescence, 90 h | inhibition, % at 2.09 µM | 5,600 compounds, 21% hits | AID 651740, 2012;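 active = mean inhibition above about 95%, with at least 55% of replicates also reaching it, limit read from the data; inconclusive = meets just one of the two conditions; inactive = meets neither condition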;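 also: plate controls were neutral control median for no effect and positive control median for full effect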
3T3 cytotox: cytotoxicity in mouse NIH/3T3 fibroblasts, confirmation, cytotoxicity control for T. cruzi proliferation inhibitor project, cell-based, cherry-pick, single point. shares compounds with T cruzi growth-1. NIH/3T3 viability, CellTiter-Glo ATP luminescence, 90 h. cytotoxicity (signal decrease), % at 8.35 µM. 5,600 compounds, 14% hits. AID 651742, 2012;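 active = mean signal decrease across replicates above about 35% based on untreated-well scatter, with enough replicates individually passing, limit read from the data; inconclusive = no rule stated though some were filed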;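 also: 0% = median of neutral control wells and 100% = median of positive control wells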
3T3 cytotox 2: NIH/3T3 fibroblast cytotoxicity, confirmation, cytotoxicity control, cell-based, cherry-pick, single point, set 2; shares compounds with T cruzi growth-1; NIH/3T3 viability, CellTiter-Glo ATP luminescence, 90 h; inhibition, % at 24.9 µM; 5,600 compounds, 56% hits; AID 651744, 2012;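 active = mean loss of cell viability signal at or above a set limit, and enough replicates individually reaching it; inconclusive = meets only the mean limit or only the replicate share; inactive = meets neither condition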;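 also: 0% = median of neutral control wells and 100% = median of positive control wells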
An asterisk follows results filed as active. Rows were chosen to be rich in hits. Some 5.9% of all compounds tested hit in one or more screens of this group.

COc1ccc(S(=O)(=O)Nc2ccc3c(c2)C(=O)N([C@@H](C)CO)C[C@@H](C)[C@H](CN(C)S(=O)(=O)c2ccc(OC)cc2)OCCCC[C@@H](C)O3)cc1 was read as KDM4C inh -1.2, T cruzi growth-1 inconclusive, Pf Dd2 growth -46.7, T cruzi growth-2 107.9*, T cruzi growth-3 68.6, 3T3 cytotox 5.9 and 3T3 cytotox 2 23.1.
For C[C@H]1CCCCO[C@H](CN(C)C(=O)NC2CCCCC2)[C@@H](C)CN([C@@H](C)CO)C(=O)c2cc(NC(=O)Nc3ccccc3)ccc2O1 the results were KDM4C inh 6.8, T cruzi growth-1 91.6 and Pf Dd2 growth -47.6.
Screening C[C@@H]1CN([C@@H](C)CO)C(=O)c2cc(NC(=O)C3CCCCC3)ccc2O[C@@H](C)CCCCO[C@@H]1CN(C)Cc1ccc(C(F)(F)F)cc1 returned KDM4C inh -0.4, IDH1 R132H inh 0.4, T cruzi growth-1 inconclusive, Pf Dd2 growth -13.0, T cruzi growth-2 104.4*, T cruzi growth-3 105.4*, 3T3 cytotox 1.8 and 3T3 cytotox 2 6.6.
For Cn1cnc(S(=O)(=O)N2CCCCN3[C@H](C2)[C@@H](c2ccc(C#CC4CC4)cc2)[C@@H]3CO)c1 the results were T cruzi growth-1 53.1 and Pf Dd2 growth 21.5.
`C/C=C/c1ccc2c(c1)O[C@@H](CN(C)CCC)[C@@H](C)CN([C@@H](C)CO)S2(=O)=O` gave KDM4C inh 0.4, IDH1 R132H inh -3.4, T cruzi growth-1 39.0 and Pf Dd2 growth -22.0.
C[C@@H]1CN([C@H](C)CO)C(=O)c2cc(NC(=O)Nc3ccc(F)cc3)ccc2O[C@@H]1CN(C)Cc1ccc(Oc2ccccc2)cc1 was read as KDM4C inh 0.5, IDH1 R132H inh -0.3, T cruzi growth-1 inconclusive, Pf Dd2 growth -14.0, T cruzi growth-2 95.7*, T cruzi growth-3 30.5, 3T3 cytotox 33.9 and 3T3 cytotox 2 106.4*.
`CN(C)C(=O)c1cccc(-c2ccc3c(c2)[C@H]2[C@H](CCN2C(=O)C2CCCC2)[C@H](CO)N3)c1` gave KDM4C inh 5.0 and Pf Dd2 growth -75.3.
CCCNC(=O)C[C@H]1CC[C@H]2[C@@H](COC[C@H](O)CN2C(=O)Nc2ccccc2OC)O1 was read as KDM4C inh 0.7, T cruzi growth-1 117.4*, Pf Dd2 growth -22.0, T cruzi growth-2 97.4*, T cruzi growth-3 -0.1, 3T3 cytotox -7.9 and 3T3 cytotox 2 -10.1.
Cn1cnc(S(=O)(=O)N2CCCCN3[C@H](C2)[C@@H](c2ccc(C#CC4CCCC4)cc2)[C@@H]3CO)c1 was read as KDM4C inh -0.2, T cruzi growth-1 76.5 and Pf Dd2 growth -34.2.
COc1ccc2c3c([nH]c2c1)[C@H](CO)N(Cc1ccncc1)CC31CN(C(=O)Cc2ccncc2)C1 was read as KDM4C inh 1.7 and Pf Dd2 growth -4.4.
COc1cccc(NC(=O)N2[C@H](CO)[C@@H](c3ccccc3)[C@H]2CNCC(C)C)c1 was read as KDM4C inh -3.0, T cruzi growth-1 71.7 and Pf Dd2 growth -77.0.
Screening O=C(C1CCCCC1)N1C[C@@H]2[C@H](c3ccccc31)[C@H](CO)N2Cc1ccccc1Cl returned KDM4C inh -0.5, T cruzi growth-1 105.5*, Pf Dd2 growth -27.5, T cruzi growth-2 99.3*, T cruzi growth-3 14.8, 3T3 cytotox 20.7 and 3T3 cytotox 2 -10.9.
Screening C[C@@H]1CN([C@H](C)CO)C(=O)Cc2cc(NC(=O)Nc3cccc4ccccc34)ccc2O[C@@H]1CN(C)Cc1ccc2c(c1)OCO2 returned KDM4C inh -1.5, T cruzi growth-1 102.6*, Pf Dd2 growth 11.1, T cruzi growth-2 107.4*, T cruzi growth-3 93.2, 3T3 cytotox inconclusive and 3T3 cytotox 2 72.1*.
O=C(Nc1ccc(F)cc1)N1CCCCN2[C@H](C1)[C@H](c1ccc(-c3cccc(F)c3)cc1)[C@@H]2CO was read as KDM4C inh -1.1, T cruzi growth-1 116.5*, Pf Dd2 growth -1.6, T cruzi growth-2 109.4*, T cruzi growth-3 77.4, 3T3 cytotox 10.5 and 3T3 cytotox 2 78.8*.
Screening C[C@H](CO)N1C[C@H](C)[C@H](CN(C)Cc2ccc(Oc3ccccc3)cc2)Oc2c(NC(=O)Nc3ccc(C(F)(F)F)cc3)cccc2C1=O returned KDM4C inh -1.3, T cruzi growth-1 122.4*, Pf Dd2 growth -49.7, T cruzi growth-2 103.0*, T cruzi growth-3 108.2*, 3T3 cytotox 8.4 and 3T3 cytotox 2 105.6*.
Screening OC[C@@H]1[C@H](c2ccc(-c3ccccc3F)cc2)[C@H]2CN(Cc3cncnc3)CCCCN12 returned KDM4C inh 1.1, T cruzi growth-1 110.2*, Pf Dd2 growth -17.5, T cruzi growth-2 100.2*, T cruzi growth-3 88.6, 3T3 cytotox 22.4 and 3T3 cytotox 2 38.2*.
Cc1ccc(S(=O)(=O)Nc2ccc3c(c2)C(=O)N([C@H](C)CO)C[C@H](C)[C@H](CN(C)S(=O)(=O)c2ccc(Cl)cc2)OCCCC[C@@H](C)O3)cc1 was read as KDM4C inh 15.0, T cruzi growth-1 inconclusive, Pf Dd2 growth -53.0, T cruzi growth-2 100.6*, T cruzi growth-3 84.9, 3T3 cytotox 26.0 and 3T3 cytotox 2 21.2.
CC(C)CC#Cc1ccc2c(c1)O[C@H](CN(C)C(=O)c1ccccc1)[C@@H](C)CN([C@H](C)CO)S2(=O)=O was read as KDM4C inh -2.4, IDH1 R132H inh 1.8 and Pf Dd2 growth -57.5.
For Cc1cc(C)c(S(=O)(=O)N(C)CC(=O)Nc2cc([N+](=O)[O-])ccc2C)c(C)c1 the results were IDH1 R132H inh -0.3.
For COC(=O)c1ccc(NC(=O)CSc2nnc(-c3cnccn3)n2C)cc1 the results were IDH1 R132H inh 0.5.
Screening Cc1nc(-c2ccccc2)sc1C(=O)C1C(=O)C(=O)N(CCN(C)C)C1c1ccc(Cl)cc1 (stereo not given) returned IDH1 R132H inh -0.3.
For C[C@@H]1CN([C@@H](C)CO)C(=O)Cc2cc(NS(=O)(=O)c3ccccc3)ccc2O[C@H]1CN(C)Cc1ccc(C(=O)Nc2ccccc2N)cc1 the results were KDM4C inh -0.3, IDH1 R132H inh 0.0, T cruzi growth-1 11.7 and Pf Dd2 growth -72.4.
For C[C@@H]1CCCCO[C@H](CN(C)C(=O)CCC(F)(F)F)[C@H](C)CN([C@H](C)CO)C(=O)c2cc(N(C)C)ccc2O1 the results were KDM4C inh -0.5, IDH1 R132H inh -1.0 and T cruzi growth-1 37.8.
Screening COc1ccc(-c2nnc(SCC(=O)Nc3ccc(C)cc3C)n2-c2ccccc2)cc1OC returned IDH1 R132H inh -0.2.

Screening results as filed in PubChem BioAssay.
